Experimental data: ChEMBL document CHEMBL4321814, “Design of Gallinamide A Analogs as Potent Inhibitors of the Cysteine Proteases Human Cathepsin L and Trypanosoma cruzi Cruzain” (J Med Chem, 2019)
Calls of active or inactive are those of the source. The calls are words filed in the database; no cut-off is given here.

Columns and labels:
[1] = molecular target: Procathepsin L (Homo sapiens) (UniProt P07711); assay: Irreversible inhibition of human cathepsin L assessed as reduction in enzyme activity using fluorogenic substrate cbz-FR-AMC incubated for 30 mins followed by 100 fold dilution and measured after 2 hrs by spectrophotometry
Sequence of Procathepsin L (Homo sapiens) (P07711 114-333 limits assumed): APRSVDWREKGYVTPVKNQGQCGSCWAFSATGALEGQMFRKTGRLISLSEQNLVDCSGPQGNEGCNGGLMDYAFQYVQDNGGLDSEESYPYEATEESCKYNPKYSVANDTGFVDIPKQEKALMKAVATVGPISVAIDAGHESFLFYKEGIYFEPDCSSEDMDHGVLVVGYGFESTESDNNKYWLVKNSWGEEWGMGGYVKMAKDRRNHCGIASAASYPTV
In short: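 Preincubation-dilution: cathepsin L at 100-fold final assay concentration incubated 30 min with inhibitor at 10-fold its IC₅₀. Then diluted 100-fold into assay buffer with 10 μM Z-FR-AMC, giving standard enzyme level and 0.1× IC₅₀ inhibitor. AMC fluorescence read continuously in kinetic mode for 2 h and activity compared with vehicle control.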

[2] = tested on: Trypanosoma cruzi; type: functional; settings: C2C12, 72 h, read-out: LD50 (the source's name)
[3] = molecular target: Cruzipain (Trypanosoma cruzi, UniProt P25779); assay: Inhibition of recombinant Trypanosoma cruzi Cruzain expressed in Pichia pastoris using Z-Phe-Arg-AMC substrate incubated for 30 mins by fluorescence based assay
Sequence of Cruzipain (P25779 whole entry): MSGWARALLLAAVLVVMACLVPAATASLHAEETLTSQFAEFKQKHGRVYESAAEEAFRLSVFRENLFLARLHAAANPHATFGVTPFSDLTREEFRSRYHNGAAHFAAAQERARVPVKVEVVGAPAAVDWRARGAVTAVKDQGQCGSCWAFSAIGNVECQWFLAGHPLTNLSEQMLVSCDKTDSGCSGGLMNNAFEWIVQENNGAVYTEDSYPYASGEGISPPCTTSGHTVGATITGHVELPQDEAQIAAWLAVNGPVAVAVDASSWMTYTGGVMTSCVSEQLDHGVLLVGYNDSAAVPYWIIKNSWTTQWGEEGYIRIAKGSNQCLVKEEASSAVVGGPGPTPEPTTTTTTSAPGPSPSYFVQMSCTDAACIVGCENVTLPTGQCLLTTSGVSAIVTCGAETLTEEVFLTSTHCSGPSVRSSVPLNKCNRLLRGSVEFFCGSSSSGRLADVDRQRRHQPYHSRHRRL

[4] = Cytotoxicity in mouse C2C12 cells assessed as reduction in cell viability incubated for 3 days; type: cell-based; settings: read-out: LD50
[5] = molecular target: Procathepsin L (Homo sapiens) (UniProt P07711); assay: Reversible inhibition of human cathepsin L assessed as residual enzyme activity using fluorogenic substrate cbz-FR-AMC incubated for 30 mins followed by 100 fold dilution and measured after 1 hrs by spectrophotometry
[6] = molecular target: Procathepsin L (Homo sapiens) (UniProt P07711); assay: Inhibition of human cathepsin L assessed as Kinact /Ki ratio using fluorogenic substrate cbz-FR-AMC monitored for 90 to 120 mins by spectrophotometry
In short: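 Continuous kinetic assay with 0.5 ng/mL final cathepsin L and 10 μM Z-FR-AMC, with DMSO below 6%. Inhibitors were a 3-fold, 11-point series from […] to 1.0 μM. Substrate and inhibitor were combined and enzyme was added to start the reaction. AMC release was read for 2 h and converted via an AMC standard curve. Progress curves were fitted to a six-parameter covalent inhibition model (k_inact, association/dissociation constants).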

[7] = molecular target: Procathepsin L (Homo sapiens) (UniProt P07711); assay: Irreversible inhibition of human cathepsin L assessed as residual enzyme activity using fluorogenic substrate cbz-FR-AMC incubated for 30 mins followed by 100 fold dilution and measured after 2 hrs by spectrophotometry
[8] = molecular target: Procathepsin L (Homo sapiens) (UniProt P07711); assay: Irreversible inhibition of human cathepsin L assessed as residual enzyme activity using fluorogenic substrate cbz-FR-AMC incubated for 30 mins followed by 100 fold dilution and measured after 1 hrs by spectrophotometry

| Compound | inhibition [1] | LC50 [2] [nM] | IC50 [3] [nM] | CC50 at 72 h [4] [µM] | Activity [5] [%] | Ratio [6] [×10³ /M/s] | Activity [7] [%] | inhibition [8] |
| --- | --- | --- | --- | --- | --- | --- | --- | --- |
| CC(C)CCNC(=O)[C@H](CC(C)C)NC(=O)[C@H]1O[C@@H]1C(=O)O | Active | – | – | – | – | – | – | – |
| CC[C@H](C)[C@@H](C(=O)O[C@@H](CC(C)C)C(=O)N[C@@H](CC(C)C)C(=O)N[C@@H](C)/C=C/C(=O)N1C(=O)C=C(OC)[C@@H]1Cc1ccccc1)N(C)C | – | 19.1 | 0.76 | > 10 | – | – | – | – |
| CC[C@H](C)[C@@H](C(=O)O[C@@H](CC(C)C)C(=O)N[C@@H](CC(C)C)C(=O)N[C@@H](C)CCC(=O)N1C(=O)C=C(OC)[C@@H]1C)N(C)C | – | – | – | – | 75 | – | – | – |
| COC1=CC(=O)N(C(=O)/C=C/[C@H](C)NC(=O)[C@H](CC(C)C)NC(=O)[C@H](CC(C)C)OC(=O)[C@H](C(C)C)N(C)C)[C@H]1C | – | 12.9 | 2.89 | > 10 | – | 487 | – | – |
| CC[C@H](C)[C@@H](C(=O)O[C@@H](CC(C)C)C(=O)N[C@@H](CC(C)C)C(=O)N[C@@H](/C=C/C(=O)N1C(=O)C=C(OC)[C@@H]1Cc1ccccc1)Cc1ccccc1)N(C)C | – | 1080 | 81 | > 10 | – | 6.9 | – | – |
| COC1=CC(=O)N(C(=O)/C=C/[C@H](Cc2ccccc2)NC(=O)[C@H](CC(C)C)NC(=O)[C@H](CC(C)C)OC(=O)[C@H](Cc2ccccc2)N(C)C)[C@@H]1Cc1ccccc1 | – | > 10000 | 3.69 | > 10 | – | 1390 | – | – |
| COC1=CC(=O)N(C(=O)/C=C/[C@H](Cc2ccccc2)NC(=O)[C@H](CC(C)C)NC(=O)[C@H](CC(C)C)OC(=O)[C@H](C(C)C)N(C)C)[C@H]1CC(C)C | – | 16.4 | 0.25 | > 10 | – | 1780 | – | – |
| CC[C@H](C)[C@@H](C(=O)O[C@@H](CC(C)C)C(=O)N[C@@H](CC(C)C)C(=O)N[C@H](/C=C/C(=O)N1C(=O)C=C(OC)[C@H]1Cc1ccccc1)Cc1ccccc1)N(C)C | – | 33.3 | 1.07 | > 10 | – | 1030 | – | – |
| COC1=CC(=O)N(C(=O)/C=C/[C@H](Cc2ccccc2)NC(=O)[C@H](CC(C)C)NC(=O)[C@H](CC(C)C)OC(=O)[C@H](Cc2ccccc2)N(C)C)[C@H]1C | – | 60.3 | 1.2 | > 10 | – | 819 | – | – |
| CC[C@H](C)[C@@H](C(=O)O[C@@H](CC(C)C)C(=O)N[C@@H](CC(C)C)C(=O)N[C@H](/C=C/C(=O)N1C(=O)C=C(OC)[C@@H]1Cc1ccccc1)Cc1ccccc1)N(C)C | – | 33.8 | 1.15 | > 10 | – | 719 | – | – |
| CC[C@H](C)[C@@H](C(=O)O[C@@H](CC(C)C)C(=O)N[C@@H](CC(C)C)C(=O)N[C@H](/C=C/C(=O)N1C(=O)C=C(OC)[C@@H]1C)Cc1ccccc1)N(C)C | – | 35.8 | 0.84 | > 10 | – | – | – | – |
| CC[C@H](C)[C@@H](C(=O)O[C@@H](CC(C)C)C(=O)N[C@@H](CC(C)C)C(=O)N[C@H](/C=C/C(=O)N1C(=O)C=C(OC)[C@@H]1CC(C)C)Cc1ccccc1)N(C)C | – | 61.8 | 1.08 | > 10 | – | – | – | – |
| CC[C@H](C)[C@@H](C(=O)O[C@@H](CC(C)C)C(=O)N[C@@H](CC(C)C)C(=O)N[C@@H](C)/C=C/C(=O)N1C(=O)C=C(OC)[C@@H]1C)N(C)C [GALLINAMIDE A] | – | 14.7 | 0.26 | > 10 | – | 901 | 5 | Active |
| O=C(Cn1ccnc1[N+](=O)[O-])NCc1ccccc1 [BENZNIDAZOLE] | – | 1500 | – | – | – | – | – | – |
| CC[C@H](C)[C@@H](C(=O)O[C@@H](CC(C)C)C(=O)N[C@@H](CC(C)C)C(=O)N[C@@H](C)/C=C/C(=O)N1C(=O)C=C(OC)[C@@H]1CC(C)C)N(C)C | – | 5.1 | 0.49 | > 10 | – | 2510 | – | – |
| COC1=CC(=O)N(C(=O)/C=C/[C@H](Cc2ccccc2)NC(=O)[C@H](CC(C)C)NC(=O)[C@H](CC(C)C)OC(=O)[C@H](Cc2ccccc2)N(C)C)[C@H]1Cc1ccccc1 | – | > 10000 | 1.35 | > 10 | – | 1060 | – | – |
| CC[C@H](C)[C@@H](C(=O)O[C@@H](CC(C)C)C(=O)N[C@@H](CC(C)C)C(=O)N[C@@H](/C=C/C(=O)N1C(=O)C=C(OC)[C@H]1Cc1ccccc1)Cc1ccccc1)N(C)C | – | 537 | 37.1 | > 10 | – | 23.9 | – | – |
| COC1=CC(=O)N(C(=O)/C=C/[C@H](C)NC(=O)[C@H](CC(C)C)NC(=O)[C@H](CC(C)C)OC(=O)[C@H](Cc2ccccc2)N(C)C)[C@H]1Cc1ccccc1 | – | 18.6 | 0.73 | > 10 | – | 3480 | – | – |
| C#CCCCCOC1=CC(=O)N(C(=O)/C=C/[C@H](C)NC(=O)[C@H](CC(C)C)NC(=O)[C@H](CC(C)C)OC(=O)[C@H]([C@@H](C)CC)N(C)C)[C@@H]1C | – | 17 | 0.47 | > 10 | – | – | – | – |
